# Test results published in ChEMBL document CHEMBL2040751, “Discovery of PF-04449913, a Potent and Orally Bioavailable Inhibitor of Smoothened” (ACS Med Chem Lett, 2012).
# Assays:
# [1] = biological target: Protein smoothened (Mus musculus) (UniProt P56726); assay: Potency ratio, ratio of IC50 for compound to IC50 for compound 1 in mouse C3H10T1/2 cells by SMO/SHH transient transcriptional activation based Gli-luciferase reporter assay; assay type: cell-based; settings: C3H 10T1/2
# Protein smoothened = Protein smoothened (Mus musculus, UniProt P56726); assay: Inhibition of Smo in mouse C3H10T1/2 cells using human recombinant SHH assessed as effect on SMO/SHH transient transcriptional activation after 20 hrs by Gli-luciferase reporter assay; assay type: cell-based, C3H 10T1/2
# [2] = Chemical solubility of the compound in PBS at pH 6.5; assay type: physicochemical
# [3] = Chemical solubility of the compound in SGN at pH 1.2; assay type: physicochemical
# [4] = Aqueous solubility of the compound; assay type: physicochemical; settings: buffer
# [5] = Clearance in dog at 0.5 mg/kg, iv and 3 mg/kg, po; assay type: ADME, organism-based, Canis lupus familiaris; settings: in vivo
# Method in brief: (§1)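 In dogs, the IV dose was 0.5 mg/kg in solution in 10% EtOH/20% PEG400/70% PBS. The oral dose was 3 mg/kg in methylcellulose in water.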
# [6] = Oral bioavailability in rat at 1 mg/kg; assay type: ADME, organism-based; settings: in vivo
# Method in brief: (§2)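 Rats received 1 mg/kg IV as a solution in 10% EtOH/20% PEG400/70% PBS. A separate group received 1 mg/kg orally in methylcellulose in water.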
# [7] = Fraction unbound in dog liver microsomes; assay type: ADME, Canis lupus familiaris, Microsome
# [8] = Intrinsic clearance in rat microsomes; assay type: ADME, Microsome
# [9] = Clearance in rat at 1 mg/kg, iv and 1 mg/kg, po; assay type: ADME, organism-based; settings: in vivo; method in brief: as §2
# [10] = Half life in rat at 1 mg/kg, iv and 1 mg/kg, po; assay type: ADME, organism-based; settings: in vivo; method in brief: as §2
# [11] = Lipophilicity, log D of the compound; assay type: physicochemical; settings: octanol/water
# [12] = Intrinsic clearance in dog microsomes; assay type: ADME, Canis lupus familiaris, Microsome
# [13] = Percentage unbound in human plasma; assay type: ADME, cell-free
# Salmonella typhimurium = assay: Induction of genotoxicity in Salmonella typhimurium by Ames test; assay type: toxicity, organism-based; settings: salmonella enterica subsp. enterica serovar typhimurium
# [14] = Volume of distribution at steady state in dog at 0.5 mg/kg, iv and 3 mg/kg, po; assay type: ADME, organism-based, Canis lupus familiaris; settings: in vivo, read-out: Vdss; method in brief: as §1
# [15] = Percentage unbound in dog plasma; assay type: ADME, cell-free, Canis lupus familiaris
# Cytochrome P450 2C19 = Cytochrome P450 2C19 (Homo sapiens, UniProt P33261); assay: Inhibition of CYP2C19; assay type: ADME
# [16] = Half life in dog at 0.5 mg/kg, iv and 3 mg/kg, po; assay type: ADME, organism-based, Canis lupus familiaris; settings: in vivo; method in brief: as §1
# [17] = Fraction unbound in human liver microsomes; assay type: ADME, Microsome
# Cytochrome P450 2D6 = Cytochrome P450 2D6 (Homo sapiens, UniProt P10635); assay: Inhibition of CYP2D6; assay type: ADME
# [18] = Oral bioavailability in dog at 3 mg/kg; assay type: ADME, organism-based, Canis lupus familiaris; settings: in vivo; method in brief: as §1
# Cytochrome P450 3A4 = Cytochrome P450 3A4 (Homo sapiens, UniProt P08684); assay: Inhibition of CYP3A4; assay type: ADME
# [19] = Intrinsic clearance in human microsomes; assay type: ADME, Microsome
# [20] = Dissociation constant, pKa of the compound; assay type: physicochemical
# [21] = Volume of distribution at steady state in rat at 1 mg/kg, iv and 1 mg/kg, po; assay type: ADME, organism-based; settings: in vivo, read-out: Vdss; method in brief: as §2
# [22] = Apparent permeability of the compound across basolateral to apical side in human Caco2 cells; assay type: ADME, cell-based; settings: Caco-2
# [23] = Apparent permeability of the compound across apical to basolateral side in human Caco2 cells; assay type: ADME, cell-based; settings: Caco-2
# [24] = Fraction unbound in rat liver microsomes; assay type: ADME, Microsome
# [25] = Induction of genotoxicity in micronucleus by micronucleus test
# Cytochrome P450 1A2 = biological target: T1, Cytochrome P450 1A2 (Homo sapiens, UniProt P05177); assay: Inhibition of CYP1A2; assay type: ADME
# T1 sequence (P05177 whole entry): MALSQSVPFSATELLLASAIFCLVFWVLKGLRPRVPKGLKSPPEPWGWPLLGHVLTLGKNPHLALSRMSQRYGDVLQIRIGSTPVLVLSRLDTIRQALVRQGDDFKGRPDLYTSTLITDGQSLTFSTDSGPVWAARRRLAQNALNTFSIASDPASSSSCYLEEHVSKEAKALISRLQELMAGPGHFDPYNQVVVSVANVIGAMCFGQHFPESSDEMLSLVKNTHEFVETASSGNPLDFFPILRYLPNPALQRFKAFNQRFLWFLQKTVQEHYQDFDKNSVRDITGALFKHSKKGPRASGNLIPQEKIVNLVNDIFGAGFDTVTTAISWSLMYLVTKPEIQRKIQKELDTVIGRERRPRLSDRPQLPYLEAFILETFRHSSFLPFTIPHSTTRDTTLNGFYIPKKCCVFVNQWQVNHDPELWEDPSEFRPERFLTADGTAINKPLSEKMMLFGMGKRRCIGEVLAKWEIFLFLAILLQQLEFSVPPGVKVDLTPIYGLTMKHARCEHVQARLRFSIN
# Cytochrome P450 2C8 = biological target: T2, Cytochrome P450 2C8 (Homo sapiens, UniProt P10632); assay: Inhibition of CYP2C8; assay type: ADME
# T2 sequence (P10632 whole entry): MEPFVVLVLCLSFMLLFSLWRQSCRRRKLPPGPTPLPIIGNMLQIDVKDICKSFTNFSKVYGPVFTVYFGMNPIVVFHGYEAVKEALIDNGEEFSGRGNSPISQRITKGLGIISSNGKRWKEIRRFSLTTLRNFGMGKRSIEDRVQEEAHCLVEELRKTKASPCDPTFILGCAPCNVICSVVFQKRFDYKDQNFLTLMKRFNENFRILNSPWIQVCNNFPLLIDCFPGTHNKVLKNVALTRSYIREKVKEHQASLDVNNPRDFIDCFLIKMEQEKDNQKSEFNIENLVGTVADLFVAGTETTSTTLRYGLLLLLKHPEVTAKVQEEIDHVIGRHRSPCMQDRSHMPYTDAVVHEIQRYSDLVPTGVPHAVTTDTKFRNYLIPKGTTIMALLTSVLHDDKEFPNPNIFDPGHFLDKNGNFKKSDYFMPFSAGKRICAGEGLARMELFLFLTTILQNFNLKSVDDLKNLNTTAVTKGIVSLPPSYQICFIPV
# [26] = Percentage unbound in rat plasma; assay type: ADME, cell-free
# Cytochrome P450 2C9 = Cytochrome P450 2C9 (Homo sapiens, UniProt P11712); assay: Inhibition of CYP2C9; assay type: ADME
# [27] = Oral bioavailability in dog at 5 mg/kg; assay type: ADME, organism-based, Canis lupus familiaris; settings: in vivo
# [28] = Plasma clearance in dog; assay type: ADME, organism-based, Canis lupus familiaris
# [29] = Drug excretion in rat urine at 2 mg/kg, iv; assay type: ADME, organism-based; parameters: dose 2 mg/kg, route intravenous; settings: read-out: Drug excretion
# [30] = Fraction absorbed in dog at 5 mg/kg, po; assay type: ADME, organism-based, Canis lupus familiaris; parameters: dose 5 mg/kg, route oral; settings: in vivo
# [31] = Plasma clearance in rat at 2 mg/kg, iv dosed in 20% PEG400/80% H2O; assay type: ADME, organism-based; parameters: dose 2 mg/kg, route intravenous
# Method in brief: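 Single IV dose of 2 mg/kg formulated in 20% PEG400/80% H2O. Plasma clearance was determined.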
# [32] = Drug excretion in rat bile at 2 mg/kg, iv; assay type: ADME, organism-based; parameters: dose 2 mg/kg, route intravenous; settings: read-out: Drug excretion
# [33] = Free intrinsic clearance in human microsomes; assay type: ADME, Microsome
# [34] = Oral bioavailability in rat at 5 mg/kg dosed in 0.5% methylcellulose in water; assay type: ADME, organism-based; settings: in vivo
# Method in brief: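 Oral dosing at 5 mg/kg, formulated in 0.5% methylcellulose in water.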
# Protein smoothened (Mus musculus), sequence (P56726 whole entry): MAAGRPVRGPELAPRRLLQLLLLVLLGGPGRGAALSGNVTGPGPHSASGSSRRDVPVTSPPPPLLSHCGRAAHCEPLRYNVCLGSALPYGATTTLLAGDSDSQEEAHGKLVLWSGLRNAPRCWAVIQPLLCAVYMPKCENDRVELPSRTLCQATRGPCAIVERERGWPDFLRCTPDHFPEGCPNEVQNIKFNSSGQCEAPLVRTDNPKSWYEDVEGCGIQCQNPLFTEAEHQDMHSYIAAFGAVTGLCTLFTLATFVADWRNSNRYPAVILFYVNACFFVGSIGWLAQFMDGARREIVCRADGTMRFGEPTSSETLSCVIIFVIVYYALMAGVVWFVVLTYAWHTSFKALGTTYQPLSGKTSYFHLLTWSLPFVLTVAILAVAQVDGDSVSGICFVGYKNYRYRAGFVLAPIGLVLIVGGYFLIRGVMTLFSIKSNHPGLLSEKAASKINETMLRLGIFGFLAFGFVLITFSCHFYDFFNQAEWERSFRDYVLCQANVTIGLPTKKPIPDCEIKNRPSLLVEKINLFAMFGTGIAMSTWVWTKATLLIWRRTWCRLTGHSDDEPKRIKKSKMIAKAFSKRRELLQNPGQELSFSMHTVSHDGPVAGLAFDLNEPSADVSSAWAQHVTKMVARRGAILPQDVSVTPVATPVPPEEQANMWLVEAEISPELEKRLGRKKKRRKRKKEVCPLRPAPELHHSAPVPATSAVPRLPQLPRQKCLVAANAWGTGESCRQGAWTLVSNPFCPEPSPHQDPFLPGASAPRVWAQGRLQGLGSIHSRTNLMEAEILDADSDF
# Protein smoothened, sequence (P56726 whole entry): as above
# Cytochrome P450 2D6, sequence (P10635 whole entry): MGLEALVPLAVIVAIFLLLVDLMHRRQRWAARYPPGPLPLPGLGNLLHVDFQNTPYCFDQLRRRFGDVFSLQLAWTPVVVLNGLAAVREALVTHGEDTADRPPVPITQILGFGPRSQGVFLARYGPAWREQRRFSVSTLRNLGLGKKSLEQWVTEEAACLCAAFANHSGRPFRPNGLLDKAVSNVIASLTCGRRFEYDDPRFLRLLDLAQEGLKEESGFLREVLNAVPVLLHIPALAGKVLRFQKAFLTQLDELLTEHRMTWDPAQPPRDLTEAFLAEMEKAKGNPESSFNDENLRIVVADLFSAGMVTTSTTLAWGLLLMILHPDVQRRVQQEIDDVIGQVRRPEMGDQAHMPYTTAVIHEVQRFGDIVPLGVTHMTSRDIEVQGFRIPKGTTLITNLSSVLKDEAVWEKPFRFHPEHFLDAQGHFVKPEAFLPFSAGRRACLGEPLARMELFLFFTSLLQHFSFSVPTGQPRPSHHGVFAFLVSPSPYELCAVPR
# Cytochrome P450 2C9, sequence (P11712 whole entry): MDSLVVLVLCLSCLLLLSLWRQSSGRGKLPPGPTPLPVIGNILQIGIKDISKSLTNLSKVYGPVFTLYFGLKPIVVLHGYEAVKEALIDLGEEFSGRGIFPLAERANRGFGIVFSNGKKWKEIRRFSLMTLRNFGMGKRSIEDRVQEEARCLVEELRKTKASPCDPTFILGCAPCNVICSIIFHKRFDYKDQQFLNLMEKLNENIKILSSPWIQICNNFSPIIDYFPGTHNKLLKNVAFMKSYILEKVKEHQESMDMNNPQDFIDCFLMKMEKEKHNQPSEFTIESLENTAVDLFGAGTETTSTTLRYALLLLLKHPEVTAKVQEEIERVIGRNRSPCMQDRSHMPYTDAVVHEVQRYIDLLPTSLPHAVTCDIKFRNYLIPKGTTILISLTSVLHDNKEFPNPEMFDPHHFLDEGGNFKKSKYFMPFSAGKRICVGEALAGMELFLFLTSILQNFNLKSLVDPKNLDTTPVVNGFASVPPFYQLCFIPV
# Cytochrome P450 3A4, sequence (P08684 whole entry): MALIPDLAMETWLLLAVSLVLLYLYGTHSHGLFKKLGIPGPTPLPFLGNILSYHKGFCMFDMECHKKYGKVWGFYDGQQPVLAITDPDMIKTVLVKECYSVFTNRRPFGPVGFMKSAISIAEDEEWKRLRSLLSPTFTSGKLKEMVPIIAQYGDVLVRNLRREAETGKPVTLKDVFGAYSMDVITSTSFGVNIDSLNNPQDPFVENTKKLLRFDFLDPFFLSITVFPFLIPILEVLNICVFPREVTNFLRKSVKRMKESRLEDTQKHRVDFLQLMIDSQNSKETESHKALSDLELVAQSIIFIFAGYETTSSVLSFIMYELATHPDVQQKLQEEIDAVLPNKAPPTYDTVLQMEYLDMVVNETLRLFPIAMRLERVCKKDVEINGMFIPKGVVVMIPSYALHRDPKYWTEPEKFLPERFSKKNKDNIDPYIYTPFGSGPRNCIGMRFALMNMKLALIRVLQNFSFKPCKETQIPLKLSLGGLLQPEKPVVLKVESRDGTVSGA
# Cytochrome P450 2C19, sequence (P33261 whole entry): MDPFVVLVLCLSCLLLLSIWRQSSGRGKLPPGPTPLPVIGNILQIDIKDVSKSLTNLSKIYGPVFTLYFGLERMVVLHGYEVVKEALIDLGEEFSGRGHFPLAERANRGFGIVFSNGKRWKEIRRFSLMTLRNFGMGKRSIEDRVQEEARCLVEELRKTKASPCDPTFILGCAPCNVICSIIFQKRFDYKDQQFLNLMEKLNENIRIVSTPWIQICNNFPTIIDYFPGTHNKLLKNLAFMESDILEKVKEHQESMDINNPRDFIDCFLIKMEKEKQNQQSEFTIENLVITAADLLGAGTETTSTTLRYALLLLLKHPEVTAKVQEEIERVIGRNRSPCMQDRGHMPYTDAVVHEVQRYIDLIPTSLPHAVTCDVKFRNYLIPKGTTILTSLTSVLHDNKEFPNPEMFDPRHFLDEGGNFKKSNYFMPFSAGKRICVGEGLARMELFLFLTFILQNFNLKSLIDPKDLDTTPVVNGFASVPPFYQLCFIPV
smiles,measurement,setting,value
CN1CC[C@@H](NC(=O)Nc2ccccc2)C[C@@H]1c1nc2ccccc2[nH]1,Ratio IC50,[1],> 50
same,IC50,Protein smoothened,103 nM
CN1CC[C@@H](NC(=O)Nc2ccc(C#N)cc2)C[C@@H]1c1nc2ccccc2[nH]1.Cl.O,solubility,[2],1150 µg/mL
same,solubility,[3],> 69000 µg/mL
same,solubility,[4],20 µg/mL
CN1CC[C@@H](NC(=O)Nc2ccc(C#N)cc2)C[C@@H]1c1nc2ccccc2[nH]1,Ratio IC50,[1],> 50
CN1CC[C@@H](NC(=O)Nc2ccc3c(c2)OCCO3)C[C@@H]1c1nc2ccccc2[nH]1,Ratio IC50,[1],> 50
same,IC50,Protein smoothened,45 nM
CN1CC[C@@H](NC(=O)Nc2ccc(C#N)cc2)C[C@@H]1c1nc2ccccc2[nH]1 [GLASDEGIB],clearance,[5],3.9 mL/min/kg
same,bioavailability,[6],33%
same,fraction unbound,[7],0.54
same,CLint scaled,[8],67 mL/min/kg
same,clearance,[9],31 mL/min/kg
same,half-life,[10],1.4 h
same,logD,[11],2.48
same,CLint scaled,[12],< 14 mL/min/kg
same,fraction unbound,[13],0.091
same,Activity,Salmonella typhimurium,Non-toxic
same,Vd,[14],4.3 L/kg
same,fraction unbound,[15],0.141
same,IC50,Cytochrome P450 2C19,> 30000 nM
same,half-life,[16],2.9 h
same,fraction unbound,[17],0.61
same,IC50,Protein smoothened,5 nM
same,IC50,Cytochrome P450 2D6,> 30000 nM
same,bioavailability,[18],68%
same,IC50,Cytochrome P450 3A4,> 30000 nM
same,CLint scaled,[19],6.3 mL/min/kg
same,pKa,[20],6
same,Vd,[21],4.8 L/kg
same,Papp B→A,[22],15.6 ×10⁻⁶ cm/s
same,Papp A→B,[23],5.98 ×10⁻⁶ cm/s
same,fraction unbound,[24],0.57
same,Activity,[25],Non-toxic
same,IC50,Cytochrome P450 1A2,> 30000 nM
same,IC50,Cytochrome P450 2C8,> 30000 nM
same,fraction unbound,[26],0.109
same,IC50,Cytochrome P450 2C9,> 30000 nM
CN1CC[C@@H](NC(=O)c2ccc3c(c2)OCCO3)C[C@@H]1c1nc2ccccc2[nH]1,bioavailability,[27],33%
same,clearance,[28],18 mL/min/kg
same,Ratio IC50,[1],9
same,IC50,Protein smoothened,43 nM
same,dose excreted,[29],< 5%
same,Fa,[30],> 50%
same,clearance,[31],> 70 mL/min/kg
same,dose excreted,[32],< 5%
CN1CC[C@@H](NC(=O)Nc2cccnc2)C[C@@H]1c1nc2ccccc2[nH]1,Ratio IC50,[1],> 50
same,IC50,Protein smoothened,191 nM
O=C(Nc1cccc(-c2nc3ccccc3[nH]2)c1)c1ccc2c(c1)OCCO2,CL free,[33],0.314 mL/min/kg
same,fraction unbound,[13],< 0.01
same,fraction unbound,[15],< 0.01
same,IC50,Protein smoothened,5 nM
same,clearance,[31],25 mL/min/kg
same,solubility,[4],0.1 µg/mL
same,fraction unbound,[26],< 0.01
CN1CC[C@@H](NC(=O)Nc2cccc(C#N)c2)C[C@@H]1c1nc2ccccc2[nH]1,Ratio IC50,[1],> 50
same,IC50,Protein smoothened,72 nM
O=C(N[C@@H]1CCC[C@H](c2nc3ccccc3[nH]2)C1)c1ccc2c(c1)OCCO2,bioavailability,[34],4%
same,Ratio IC50,[1],18
same,IC50,Protein smoothened,88 nM
same,clearance,[31],33 mL/min/kg
same,Papp B→A,[22],65 ×10⁻⁶ cm/s
same,Papp A→B,[23],85 ×10⁻⁶ cm/s
same,solubility,[4],37 µg/mL
CN1CC[C@@H](NC(=O)Nc2ccc(C(F)(F)F)cc2)C[C@@H]1c1nc2ccccc2[nH]1,Ratio IC50,[1],> 50
same,IC50,Protein smoothened,5 nM
CN1CC[C@@H](NC(=O)Nc2ccc(Cl)cc2)C[C@@H]1c1nc2ccccc2[nH]1,Ratio IC50,[1],> 50
same,IC50,Protein smoothened,20 nM
COc1ccc(NC(=O)N[C@@H]2CCN(C)[C@@H](c3nc4ccccc4[nH]3)C2)cc1,Ratio IC50,[1],> 50
same,IC50,Protein smoothened,35 nM
